The list is not random: actives were taken first. Their share in the collection is about 3%.
RAM inhibit = inhibitors of the yeast RAM network, primary screen, dse1pr::URA3 reporter, 5-FOA selection; S. cerevisiae dse1pr::URA3 reporter, 5-FOA growth OD615, 2 d; analog-sensitive cbk1-as2 kinase mutant strain; inhibition, % at 50 µM; 1.8% of 190,000 active; AID 868, 2007;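 active = inhibition above a set limit, 3 SD over mean compound inhibition, cut at about 8.4% in these data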;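 also: 0% = DMSO-only wells with no growth and 100% = 10 µM 1-NA-PP1 full growth; inhibition rescues growth on 5-FOA so higher OD means more RAM inhibition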
Insulin prom inh = inhibitors of insulin promoter-driven GFP, primary screen, imaging, TRM-6 cells, eGFP reporter, cell count; reporter expression induced with tamoxifen; inhibition, % at 2 µM; 0.9% of 130,000 active; AID 1273, 2008;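 active = inhibition above the mean plus 3 SD, with well images judged a real hit on visual review, cut at about 60% in these data, passing the limit was not always enough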
Yeast lifespan up = compounds extending yeast replicative lifespan, primary screen, S. cerevisiae, OD615; S. cerevisiae growth with nicotinamide; deaD strain in restrictive glucose medium; inhibition of the nicotinamide effect, % at 10 µM; 0.68% of 130,000 active; AID 775, 2007;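 active = inhibition above a set limit, placed 3 SD over the median of all compounds, cut at about 26% in these data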;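 also: 0% = nicotinamide-treated wells and 100% = cells grown without nicotinamide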
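Assay system: engineered S. cerevisiae DeaD replicative-lifespan strain, galactose-grown log-phase cells; Buffer or medium: CSMM-D glucose medium, restrictive; Probe or stimulus: nicotinamide 1.5 mM; Compound: single dose 10 µM compound, 0.25% DMSO; Schedule: 4 h preincubation then 48 h treatment at 30 °C; Technique: OD615 measurement.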
Yeast growth inh = growth inhibitors of yeast BB579 in restrictive medium, primary screen, yeast lifespan-shortening project, S. cerevisiae. OD615, 48 h. inhibition, % at 10 µM. 0.51% of 140,000 active. AID 804, 2007;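 active = inhibition above a set limit, 3 SD over the mean compound inhibition, cut at about 44% in these data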
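Assay system – yeast BB579 (DeaD) · Dosing – single compound dose of 10 µM, 0.25% DMSO final · Detection – OD615 turbidity measurement · Buffer or medium – CSMM-D restrictive synthetic medium containing dextrose (glucose) · Benchmarks – positive control amphotericin B 10 µg/mL · Incubation – 48 h exposure, 30 °C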
Insulin prom up = insulin promoter activators in MIN6 cells, imaging, high-content screening, mouse beta cells. z-score at 5 µM. 0.3% of 190,000 active. MIN6 insulin promoter-GFP reporter; hits give high values;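 active = z-score above 3 at 5 µM with at least 500 cells counted in the well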
RAM 5-FOA = 5-FOA growth of efflux-deficient control yeast, dose response, counter-screen for RAM network inhibitor project, S. cerevisiae, OD615. shares compounds with RAM inhibit. S. cerevisiae efflux-deficient reporter strain, 5-FOA growth OD615, 2 days. max inhibition, %. 1,200 tested, under 10 active; call rule not given here;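 also: plate controls were vehicle for no effect and reference inhibitor for full effect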
* hit, by the source's call.

`CCCCN(C)C(=O)c1nc2ccccn2c1CN1CCN(C(=O)c2cccs2)CC1` gave RAM inhibit 2 and Insulin prom up 0.1.
For O=C(CSc1nnc(-c2cccc(S(=O)(=O)N3CCCCC3)c2)o1)NCCC1=CCCCC1 the results were RAM inhibit 12*, Insulin prom inh -8, Yeast lifespan up -7, Yeast growth inh -55, Insulin prom up 0.27 and RAM 5-FOA 4.
Screening COc1ccc(Cl)cc1Nc1nc(C)cc(C)c1C(N)=O returned RAM inhibit 2, Insulin prom inh 53 and Yeast growth inh -16.
Cc1ccc(C)c(C(=O)COC(=O)c2cc([N+](=O)[O-])ccc2NCCO)c1 was read as RAM inhibit 13*, Yeast lifespan up -8, Yeast growth inh -27, Insulin prom up -0.72 and RAM 5-FOA 1.
C=CCN(CC=C)S(=O)(=O)c1ccc(NC(=S)NC(=O)c2ccc(-c3ccccc3)cc2)cc1 was read as RAM inhibit 17*, Insulin prom inh 17, Yeast lifespan up -3, Yeast growth inh -26, Insulin prom up inconclusive and RAM 5-FOA 4.
For Cn1c(=O)cc(OCCCC(=O)NCc2ccc(F)cc2Cl)c2ccccc21 the results were RAM inhibit 16*, Insulin prom inh -13, Insulin prom up -0.25 and RAM 5-FOA 1.
Screening COc1ccc(OC)c(/C=C/C(=O)c2ccc(Cl)cc2)c1 returned RAM inhibit 13*, Yeast lifespan up -18, Yeast growth inh -13, Insulin prom up -0.77 and RAM 5-FOA 5.
Screening S=C(c1ccc(-c2ccccc2Cl)o1)N1CCOCC1 returned RAM inhibit 12*, Insulin prom inh -7, Yeast lifespan up -7, Yeast growth inh -8, Insulin prom up 0.29 and RAM 5-FOA 2.
For O=C(CNC(=S)N(Cc1ccccc1)Cc1ccccc1F)NCc1ccc(Cl)cc1 the results were RAM inhibit 16*, Insulin prom inh -53, Insulin prom up 0.17 and RAM 5-FOA 2.
Screening C=CCNC(=O)/C(C#N)=C/c1ccc(OS(=O)(=O)c2ccc(C)cc2)c(OC)c1 returned RAM inhibit 15*, Insulin prom inh -43, Yeast lifespan up 24, Yeast growth inh -26, Insulin prom up 0.11 and RAM 5-FOA 2.
Screening Oc1oc(C=Nc2ccc(F)cc2F)c2ccccc12 returned RAM inhibit 2, Insulin prom inh -75 and Insulin prom up 0.18.
`COc1ccc([N+](=O)[O-])cc1NC(=O)CSc1ncccn1` gave RAM inhibit 3, Insulin prom inh -12 and Insulin prom up 0.49.
COc1cccc(CN(Cc2ccco2)C(c2ccc(F)cc2)c2nnnn2C(C)(C)C)c1 (stereo not given) was read as RAM inhibit 14*, Insulin prom inh -92, Yeast lifespan up -3, Yeast growth inh -51, Insulin prom up -0.46 and RAM 5-FOA 3.
`Cc1ccc(OCCn2cc(/C=C(\C#N)C(=O)NCC3CCCO3)c3ccccc32)cc1` (stereo not given) gave RAM inhibit 14*, Insulin prom inh 0, Yeast lifespan up 3, Yeast growth inh -56, Insulin prom up -0.83 and RAM 5-FOA 6.
For CN(Cc1ccccc1)C(=O)COC(=O)c1ccc(Cl)cc1N the results were RAM inhibit 2 and Insulin prom up 0.56.
Cc1ccccc1C(=O)NC(=S)Nc1ccc(Oc2ccc(Cl)cc2)cc1 was read as RAM inhibit 13*, Insulin prom inh -13, Yeast lifespan up 25, Yeast growth inh -64, Insulin prom up -0.11 and RAM 5-FOA 3.
Cc1ccc(OCCn2cc(/C=C(\C#N)C(=O)NCC3CCCO3)c3ccccc32)cc1C (stereo not given) was read as RAM inhibit 12*, Yeast lifespan up -1, Yeast growth inh -21, Insulin prom up -0.47 and RAM 5-FOA 6.
COc1ccc(-n2c(Cc3cccn3C)nnc2SCC(N)=O)cc1 was read as RAM inhibit 0, Yeast lifespan up -2, Yeast growth inh 7 and Insulin prom up 2.1.
Screening CC(Sc1nncs1)C(=O)Nc1ccc(Cl)cn1 (stereo not given) returned RAM inhibit 1, Yeast lifespan up -6, Yeast growth inh -9 and Insulin prom up -0.63.
For Cc1ccc(S(=O)(=O)N2CCC(=O)N(C(COCc3ccc(C(F)(F)F)cc3)C(C)C)CC2)cc1 (stereo not given) the results were RAM inhibit 12*, Insulin prom inh 5, Yeast lifespan up 12, Yeast growth inh -42, Insulin prom up -1.1 and RAM 5-FOA 1.
For CC(C)C(c1nnnn1C(C)(C)C)N1CCC(Cc2ccccc2)CC1 (stereo not given) the results were RAM inhibit 0, Insulin prom inh -31, Yeast lifespan up 25, Yeast growth inh -48 and Insulin prom up 0.
`COc1cccc(/C=C/C(=O)OCC(=O)Nc2ccccc2Sc2ccccc2)c1` gave RAM inhibit 24*, Insulin prom inh -7, Yeast lifespan up 1, Yeast growth inh -17, Insulin prom up -0.16 and RAM 5-FOA 6.
`CC1CCN(CC(=O)Nc2ccc(S(=O)(=O)NC3CC3)cc2)CC1` gave Insulin prom up 0.01.
`CCCCCCNC(=O)c1cc(-c2ccco2)nc2ccccc12` gave RAM inhibit 13*, Insulin prom inh 65, Yeast growth inh -47, Insulin prom up -1.1 and RAM 5-FOA 2.
For CCCCN1C(=O)/C(=C/C=C2\SCCN2C)SC1=S the results were RAM inhibit 13*, Insulin prom inh -408 and RAM 5-FOA 2.
COc1cc(CC(=O)Nc2ccccc2N2CCCCC2)cc(OC)c1OC was read as RAM inhibit -1, Insulin prom inh -42 and Insulin prom up -0.62.
COC(=O)c1ccc(C(=O)OC)c(-n2c(=O)c3ccccc3c3ccccc3c2=O)c1 was read as RAM inhibit -1, Insulin prom inh -24, Yeast lifespan up 15, Yeast growth inh -17 and Insulin prom up -1.6.
For O=C1SC(SCc2ccccc2)=N/C1=C\c1ccc(C(=O)O)cc1 the results were RAM inhibit 2 and Insulin prom up -0.3.
`O=C(CN(Cc1cccs1)C(=O)CSc1nnc(COc2ccccc2)o1)NC1CCCC1` gave RAM inhibit 17*, Insulin prom inh 19, Yeast lifespan up 10, Yeast growth inh -69, Insulin prom up -0.92 and RAM 5-FOA 1.
Screening O=C(CCC(=O)OCC(=O)c1ccc(Br)cc1)Nc1cccc2cccnc12 returned RAM inhibit 4, Insulin prom inh 35, Yeast lifespan up -16, Yeast growth inh -25 and Insulin prom up 1.4.

Assay outcomes as filed in PubChem.
